Assay results taken from ChEMBL document CHEMBL3627673, “Modification of cellular DNA by synthetic aziridinomitosenes” (Bioorg Med Chem, 2015).
Active and inactive are the calls of the source. The calls are words filed in the database; no cut-off is given here.

Key:
Jurkat [1] = experiment: Induction of DNA modifying activity in human Jurkat cells assessed as tail extent moments at 10 uM under hypoxic condition by alkaline comet assay in presence of 100 uM H2O2
Summary of the method: (§1)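 Jurkat cells at 1 x 10^5/mL were exposed to drug or PBS for 1 h at 37 °C in 5% CO2 (hypoxic arm in an N2/CO2 chamber). They then received 100 µM H2O2 in PBS for 20 min at 4 °C. Cells were embedded in agarose and lysed overnight, unwound at pH >13 for 20 min, electrophoresed at 20 V for 30 min at 4 °C, and stained with SYBR Green. Tail extent moment (tail length x tail DNA) was measured from ≥50 cells over two experiments.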

Jurkat [2] = experiment: Induction of DNA modifying activity in human Jurkat cells assessed as increase in amount of crosslink DNA at 10 uM for 1 hr under hypoxic condition by Hoechst-33342 staining based fluorescence assay
Summary of the method: (§2)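 Jurkat cells (~5-6 x 10^6) were exposed to drug or PBS for 1 h (aerobic, or in a sealed 95% N2/5% CO2 chamber) before DNA isolation. DNA (3,750 ng) was mixed with Hoechst 33342 in 0.5x TE, ex/em 360/460 nm, read before and after 5 min at 96-98 °C, 5 min ice, and 5 min room temperature. Crosslinked fraction was taken against a dye-only control and converted to crosslinks/fragment = -ln(1-X). Two isolations, each in triplicate.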

Jurkat [3] = experiment: Induction of DNA modifying activity in human Jurkat cells assessed as increase in DNA-protein crosslink at 100 uM under aerobic condition by K-SDS assay (reference value: 4.5. +/- 1.5%); type: cell-based
Summary of the method: (§3)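 Jurkat cells (2 x 10^5) treated 1.5 h at 37 °C in complete RPMI-1640, aerobic or in sealed 95% N2/5% CO2 chamber. Lysed in 2% SDS/Tris pH 7.5; KCl precipitation, three 65 °C wash rounds, proteinase K 55 °C 3 h. Protein-linked and free DNA quantified by SYBR Green against standard; %DPC = linked/(linked+free) x100. Mean ± SEM, three experiments (n=9).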

[4] = Stability of the compound in DMEM media assessed as compound remaining at 250 uM after 2 hrs by HPLC analysis; type: physicochemical; settings: read-out: Stability
Summary of the method: (§4)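 Stock in DMSO added to DMEM with 10% FBS and pen/strep to 250 µM final, then filtered. Injected every 15 min onto a phenyl column with detection at 254 and 480 nm. Mobile phase was acetonitrile (A) and pH 7.2 Tris (B) at 1.0 mL/min, 15 min gradient from 30% A to 70% A.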

Jurkat [5] = experiment: Induction of DNA modifying activity in human Jurkat cells assessed as increase in amount of crosslink DNA at 10 uM for 1 hr under aerobic condition by Hoechst-33342 staining based fluorescence assay; summary of the method: as §2
Jurkat [6] = experiment: Antiproliferative activity against human Jurkat T cells after 48 hrs by resazurin reduction assay; type: functional, cell-based
Summary of the method: (§5)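 Cells seeded at 8,000/well; adherent lines trypsinized and given 24 h at 37 °C in 5% CO2 before drug, media replaced with drug dilutions or vehicle. Drug exposure 48 h, then 0.1% resazurin added for 4-24 h. Fluorescence 530/590 nm, expressed as % of untreated, and IC50 from log(inhibitor) vs response fit. Mean ± SEM, ≥3 independent experiments, ≥3 wells each.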

[7] = Stability of the compound in DMEM media assessed as compound remaining at 250 uM after 5 hrs by HPLC analysis; type: physicochemical; settings: read-out: Stability; summary of the method: as §4
HuT78 = experiment: Antiproliferative activity against human HUT78 cells after 48 hrs by resazurin reduction assay; type: functional, cell-based; settings: HuT78, 48 h; summary of the method: as §5
[8] = Stability of the compound in DMEM media assessed as compound remaining at 250 uM after 49 hrs by HPLC analysis; type: physicochemical; settings: read-out: Stability; summary of the method: as §4
[9] = Stability of the compound in DMEM media assessed as compound remaining at 250 uM after 7 hrs by HPLC analysis; type: physicochemical; settings: read-out: Stability; summary of the method: as §4
Jurkat [10] = experiment: Antiproliferative activity against human Jurkat T cells in hypoxic condition after 48 hrs by resazurin reduction assay; type: functional, cell-based
Summary of the method: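 Jurkat cells held in a chamber purged 15 min with 95% N2/5% CO2, sealed, and incubated 1 h at 37 °C. Drug was diluted in N2/CO2-sparged PBS and added, then the chamber was purged again for 15 min and kept sealed at 37 °C for the assay. Resazurin readout was 530/590 nm, with IC50 from log(inhibitor) vs response fit.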

Jurkat [11] = experiment: Induction of DNA modifying activity in human Jurkat cells assessed as increase in H2O2-induced DNA strand break at 10 uM under aerobic condition by alkaline comet assay in presence of H2O2; type: cell-based; summary of the method: as §1
Jurkat [12] = experiment: Induction of DNA modifying activity in human Jurkat cells assessed as DNA-protein crosslink at 100 uM under hypoxic condition by K-SDS assay; type: cell-based; summary of the method: as §3
T47D = experiment: Antiproliferative activity against human T47D cells after 48 hrs by resazurin reduction assay; type: functional, cell-based; summary of the method: as §5
HL-60 = experiment: Antiproliferative activity against human HL60 cells after 48 hrs by resazurin reduction assay; type: functional, cell-based; settings: HL-60, 48 h; summary of the method: as §5
HepG2 = experiment: Antiproliferative activity against human HepG2 cells after 48 hrs by resazurin reduction assay; type: functional, cell-based; settings: HepG2, 48 h; summary of the method: as §5
[13] = Stability of the compound in methanol assessed as retention time by HPLC analysis; type: physicochemical
HeLa = experiment: Antiproliferative activity against human HeLa cells after 48 hrs by resazurin reduction assay; type: functional, cell-based; summary of the method: as §5
Jurkat [14] = experiment: Induction of DNA modifying activity in human Jurkat cells assessed as tail extent moments at 10 uM under aerobic condition by alkaline comet assay in presence of 100 uM H2O2; summary of the method: as §1
[15] = Stability of the compound in DMEM media assessed as compound remaining at 213 uM after 1 hr by HPLC analysis; type: physicochemical; settings: read-out: Stability
[16] = Stability of the compound in DMEM media assessed as compound remaining at 213 uM after 0.5 hrs by HPLC analysis; type: physicochemical; settings: read-out: Stability
[17] = Stability of the compound in DMEM media assessed as compound remaining at 213 uM after 2 hrs by HPLC analysis; type: physicochemical; settings: read-out: Stability
[18] = Stability of the compound in DMEM media assessed as compound remaining at 213 uM after 1.5 hrs by HPLC analysis; type: physicochemical; settings: read-out: Stability

CC1=CC(=O)c2c(COC(N)=O)c3n(c2C1=O)C[C@H]1[C@@H]3N1C (some centres undefined)
Activity (Jurkat [1]): 0.32
Activity (Jurkat [2]): 0.51
Activity (Jurkat [3]): 17%
remaining at 2 h, 250 µM [4]: 89%
Activity (Jurkat [5]): 0.55
IC50 (Jurkat [6]): 8 nM
remaining at 5 h, 250 µM [7]: 78%
IC50 (HuT78): 24 nM
remaining at 49 h, 250 µM [8]: 18%
remaining at 7 h, 250 µM [9]: 72%
IC50 (Jurkat [10]): 4 nM
Activity (Jurkat [11]): Active
Activity (Jurkat [12]): 41.9%
IC50 (T47D): 0.225 µM
IC50 (HL-60): 30 nM
IC50 (HepG2): 342 nM
Retention_time [13]: 3.6 min
IC50 (HeLa): 525 nM
Activity (Jurkat [14]): 0.26

CO[C@@]12[C@H](COC(N)=O)C3=C(C(=O)C(C)=C(N)C3=O)N1C[C@@H]1N[C@@H]12 [MITOMYCIN]
Activity (Jurkat [1]): 87
Activity (Jurkat [2]): Active
Activity (Jurkat [3]): 7.8%
Activity (Jurkat [5]): Active
IC50 (Jurkat [6]): 578 nM
IC50 (HuT78): 66 nM
IC50 (Jurkat [10]): 303 nM
Activity (Jurkat [12]): inactive
IC50 (T47D): 17 µM
IC50 (HL-60): 410 nM
IC50 (HepG2): 2940 nM
IC50 (HeLa): 1870 nM
Activity (Jurkat [14]): 96

CN1[C@@H]2c3c(COC(N)=O)c4c(n3C[C@@H]21)C(=O)C=CC4=O (some centres undefined)
Activity (Jurkat [1]): 3.6
Activity (Jurkat [3]): 17%
remaining at 1 h, 213 µM [15]: 25%
Activity (Jurkat [5]): Active
IC50 (Jurkat [6]): 4160 nM
IC50 (HuT78): 131 nM
IC50 (Jurkat [10]): 3960 nM
remaining at 0.5 h, 213 µM [16]: 50%
remaining at 2 h, 213 µM [17]: 8%
Activity (Jurkat [11]): Active
Activity (Jurkat [12]): inactive
IC50 (T47D): 9.29 µM
IC50 (HL-60): 2030 nM
IC50 (HepG2): 7870 nM
remaining at 1.5 h, 213 µM [18]: 14%
IC50 (HeLa): 6210 nM
Activity (Jurkat [14]): 0.49
